Calls of active or inactive are those of the source. The rule behind the calls is not given here.
How the values were obtained:
Plasmodium berghei [1] = experiment: Antiplasmodial activity against Plasmodium berghei ANKA infected in C57BL/6 mouse assessed as reduction in parasitemia at 1 mg, ip daily for 5 days measured after 72 hrs relative to control; assay type: functional, organism-based
Rattus norvegicus [2] = organism: Rattus norvegicus; experiment: Vasodilatory activity in pre-contracted Wistar rat aortic rings; assay type: functional, Aorta
Method in brief: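 Aortic strips, endothelium removed, from male Wistar rats (180-200 g) were held in Krebs-bicarbonate at 37 °C, pH 7.4, gassed with 95% O₂/5% CO₂. After 90 min equilibration they were contracted with 1 μM phenylephrine. Cumulative concentration-response curves were run at plateau, with isometric recording. EC50 is the mean of ≥5 determinations.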

Plasmodium falciparum [3] = experiment: Antiplasmodial activity against chloroquine-sensitive Plasmodium falciparum D10 assessed as inhibition of parasite LDH activity after 72 hrs by spectrophotometry; assay type: functional, organism-based; details: D10, 72 h
Method in brief: (§1)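 Asynchronous cultures (1-1.5% parasitemia, 1% final haematocrit) in human A+ RBCs were grown in RPMI 1640 with 1% AlbuMax, hypoxanthine, HEPES and glutamine, at 37 °C under 1% O₂/5% CO₂. IC50 is the mean±SD of ≥3 experiments.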

Rattus norvegicus [4] = organism: Rattus norvegicus; experiment: Vasodilatory activity in pre-contracted Wistar rat aortic rings in presence of 1 uM ODQ; assay type: functional, Aorta
Method in brief: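 Endothelium-denuded aortic strips from male Wistar rats (180-200 g) were kept in Krebs-bicarbonate at 37 °C, pH 7.4. ODQ at 1 μM was added 5 min before contraction with 1 μM phenylephrine. Cumulative relaxation curves were recorded isometrically. EC50 is the mean of ≥5 determinations.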

Plasmodium falciparum [5] = experiment: Antiplasmodial activity against chloroquine-resistant Plasmodium falciparum W2 assessed as inhibition of parasite LDH activity after 72 hrs by spectrophotometry; assay type: functional, organism-based; details: W2, 72 h; method in brief: as §1
Plasmodium berghei [6] = experiment: Antiplasmodial activity against Plasmodium berghei ANKA infected in C57BL/6 mouse assessed as reduction in parasitemia at 1.15 mg, ip daily for 5 days measured upto 24 hrs relative to control; assay type: functional, organism-based
Method in brief: (§2)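 C57BL/6 mice aged 6-8 weeks were infected ip with 1x10⁶ PbA-GFP parasitized red blood cells. Parasitemia, motor behaviour, rectal temperature and weight were checked from day 5. Treatment began at late-stage CM, defined by neurological signs (ataxia, paralysis, poor righting, seizures, roll-over, coma). Doses were 100 μL ip daily for 5 days: 1.4 mg in 20% DMSO/20% PEG400/60% saline, 1.15 mg in saline.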

Plasmodium berghei [7] = experiment: Antiplasmodial activity against Plasmodium berghei ANKA infected in C57BL/6 mouse assessed as reduction in parasitemia at 1.15 mg, ip daily for 5 days measured after 72 hrs relative to control; assay type: functional, organism-based; method in brief: as §2
Plasmodium berghei [8] = experiment: Antiplasmodial activity against Plasmodium berghei ANKA infected in C57BL/6 mouse assessed as mouse survival 1.15 mg, ip daily for 5 days relative to control; assay type: functional, organism-based; method in brief: as §2
Plasmodium berghei [9] = experiment: Antiplasmodial activity against Plasmodium berghei ANKA infected in C57BL/6 mouse assessed as mouse survival at 1 mg, ip daily for 5 days relative to control; assay type: functional
Plasmodium berghei [10] = experiment: Antiplasmodial activity against Plasmodium berghei ANKA infected in C57BL/6 mouse assessed as reduction in parasitemia at 1.4 mg, ip daily for 5 days measured upto 24 hrs relative to control; assay type: functional; parameters: scale not given: the % may be the effect or the level left; method in brief: as §2
Plasmodium berghei [11] = experiment: Antiplasmodial activity against Plasmodium berghei ANKA infected in C57BL/6 mouse assessed as reduction in parasitemia at 1 mg, ip daily for 5 days measured upto 24 hrs relative to control; assay type: functional; parameters: scale not given: the % may be the effect or the level left
Plasmodium berghei [12] = experiment: Antiplasmodial activity against Plasmodium berghei ANKA infected in C57BL/6 mouse assessed as mouse survival at 1.4 mg, ip daily for 5 days relative to control; assay type: functional; method in brief: as §2
Plasmodium berghei [13] = experiment: Antiplasmodial activity against Plasmodium berghei ANKA infected in C57BL/6 mouse assessed as reduction in parasitemia at 1.4 mg, ip daily for 5 days measured after 72 hrs relative to control; assay type: functional, organism-based; method in brief: as §2
[14] = Rattus norvegicus, Aorta, read-out: EC50

Row | Structure (SMILES) | IC50 (Plasmodium falciparum [3]) [nM] | IC50 (Plasmodium falciparum [5]) [nM] | EC50 (Rattus norvegicus [2]; [14]) [nM] | EC50 (Rattus norvegicus [4]; [14]) [nM] | also measured
1 | CCN(CC)Cc1cc(Nc2ccnc3cc(Cl)ccc23)ccc1O.Cl | 12 | 16 | – | – | Activity (Plasmodium berghei [1]): Active; EC50 (Rattus norvegicus [2]): Not Active; EC50 (Rattus norvegicus [4]): Not Active
2 | O=[N+]([O-])OCCN1CCN(Cc2cc(Nc3ccnc4cc(Cl)ccc34)ccc2O)CC1 | 55 | 138 | 120 | 6500 | –
3 | O=[N+]([O-])OCC1CCNCC1 | > 5000 | > 5000 | – | – | –
4 | O=[N+]([O-])OCC1CCN(Cc2cc(Nc3ccnc4cc(Cl)ccc34)ccc2O)CC1 | 19 | 28 | 100 | > 30000 | –
5 | O=[N+]([O-])OCCCN1CCN(Cc2cc(Nc3ccnc4cc(Cl)ccc34)ccc2O)CC1 | 18 | 34 | 79 | 3600 | –
6 | CCNCCCCCCO[N+](=O)[O-] | > 5000 | > 5000 | – | – | –
7 | O=[N+]([O-])OCCCNCc1cc(Nc2ccnc3cc(Cl)ccc23)ccc1O | 27 | 62 | 420 | 11000 | –
8 | O=[N+]([O-])OCCC1CCNCC1 | > 5000 | > 5000 | – | – | –
9 | CCN(CCCCC(CO[N+](=O)[O-])O[N+](=O)[O-])Cc1cc(Nc2ccnc3cc(Cl)ccc23)ccc1O (stereo not given) | 38 | 21 | 220 | > 30000 | Activity (Plasmodium berghei [6]): inactive; Activity (Plasmodium berghei [1]): Active; Activity (Plasmodium berghei [7]): Active; Survival (Plasmodium berghei [8]): inactive
10 | CCN(CCOc1no[n+]([O-])c1S(=O)(=O)c1ccccc1)Cc1cc(Nc2ccnc3cc(Cl)ccc23)ccc1O.Cl.Cl.Cl | 46 | 152 | 17 | 1000 | Activity (Plasmodium berghei [1]): Active; Activity (Plasmodium berghei [7]): Active; Survival (Plasmodium berghei [9]): 8%; Activity (Plasmodium berghei [10]): 76%; Activity (Plasmodium berghei [11]): 72%; Survival (Plasmodium berghei [12]): 23%; Activity (Plasmodium berghei [13]): Active
11 | CCN(CCOc1no[n+]([O-])c1-c1ccccc1)Cc1cc(Nc2ccnc3cc(Cl)ccc23)ccc1O | 23 | 24 | 1200 | > 10000 | –
12 | CN(C)CCCOc1no[n+]([O-])c1-c1ccccc1 | > 5000 | 4940 | 30 | – | –
13 | CCNCCCCC(CO[N+](=O)[O-])O[N+](=O)[O-] (stereo not given) | > 5000 | > 5000 | – | – | –
14 | CN(C)CCCOc1no[n+]([O-])c1S(=O)(=O)c1ccccc1 | > 5000 | > 5000 | 14300 | > 10000 | –
15 | O=[N+]([O-])OCCN1CCNCC1 | > 5000 | > 5000 | – | – | –
16 | O=[N+]([O-])OCCC1CCN(Cc2cc(Nc3ccnc4cc(Cl)ccc34)ccc2O)CC1 | 19 | 25 | 100 | > 30000 | –
17 | CCN(CCCO[N+](=O)[O-])Cc1cc(Nc2ccnc3cc(Cl)ccc23)ccc1O | 27 | 31 | 450 | 3300 | –
18 | CCN(CCCCCCO[N+](=O)[O-])Cc1cc(Nc2ccnc3cc(Cl)ccc23)ccc1O | 31 | 28 | 450 | > 30000 | –
19 | O=[N+]([O-])OCCCN1CCNCC1 | > 5000 | > 5000 | – | – | –
